Data published in ChEMBL document CHEMBL1125901, “Synthesis and siderophore activity of albomycin-like peptides derived from N5-acetyl-N5-hydroxy-L-ornithine” (1991).
Active and inactive are the calls of the source. No cut-off for these calls is given here.

How the values were obtained:
[1] = tested on: Shigella flexneri; assay: The relative ability of compound to promote the growth of Shigella flexneri SA 240, a strain lacking the ability to synthesize siderophores was measured as zone stimulation at concentration of 100 uM; format: functional
Procedure, shortened: (§1)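 SA240 (S. flexneri 2a SA100 iucD::Tn5, a siderophore-synthesis mutant) was grown overnight in Luria broth, then seeded at 10^3/mL into Luria agar with the iron chelator EDDA (250 µg/mL). Compounds were made as 10 mM water stocks and diluted in water to the test levels. Sterile disks holding 10 µL were laid on the agar and incubated 18 h at 37 °C. Diameters of the growth-stimulation zones were measured.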

[2] = tested on: Shigella flexneri; assay: The relative ability of compound to promote the growth of Shigella flexneri SA 240, a strain lacking the ability to synthesize siderophores was measured as zone stimulation at concentration of 1 mM; format: functional; procedure, shortened: as §1
[3] = tested on: Shigella flexneri; assay: The relative ability of compound to promote the growth of Shigella flexneri SA 240, a strain lacking the ability to synthesize siderophores was measured as zone stimulation at concentration of 500 uM; format: functional; procedure, shortened: as §1
[4] = tested on: Shigella flexneri; assay: The relative ability of compound to promote the growth of Shigella flexneri SA 240, a strain lacking the ability to synthesize siderophores was measured as zone stimulation at concentration of 5 mM; format: functional; procedure, shortened: as §1
[5] = tested on: Shigella flexneri; assay: The relative ability of compound to promote the growth of Shigella flexneri SA 240, a strain lacking the ability to synthesize siderophores was measured as zone stimulation at concentration of 50 uM; NA=No activity; format: functional, organism-based; procedure, shortened: as §1
[6] = tested on: Shigella flexneri; assay: The relative ability of compound to promote the growth of Shigella flexneri SA 240, a strain lacking the ability to synthesize siderophores was measured as zone stimulation at concentration of 5 mM; NA=No activity; format: functional, organism-based; procedure, shortened: as §1
[7] = tested on: Shigella flexneri; assay: The relative ability of compound to promote the growth of Shigella flexneri SA 240, a strain lacking the ability to synthesize siderophores was measured as zone stimulation at concentration of 100 uM; NA=No activity; format: functional, organism-based; procedure, shortened: as §1

| Compound | Zone of stimulation [1] [mm] | Zone of stimulation [2] [mm] | Zone of stimulation [3] [mm] | Zone of stimulation [4] [mm] | Zone of stimulation [5] | Zone of stimulation [6] | Zone of stimulation [7] |
| --- | --- | --- | --- | --- | --- | --- | --- |
| CC(=O)N(O)CCC[C@H](NC(=O)[C@H](CCCN(O)C(C)=O)NC(=O)[C@@H](N)CCCN(O)C(C)=O)C(=O)N[C@@H](C(=O)O)c1ccccc1 | 17 | 41 | 28 | 45 | inactive |  |  |
| CC(=O)N(O)CCC[C@H](NC(=O)[C@H](CCCN(O)C(C)=O)NC(=O)[C@@H](N)CCCN(O)C(C)=O)C(=O)N[C@H](CO)C(=O)N[C@H](CC(=O)O)C(=O)O |  |  |  |  |  | inactive |  |
| CC(=O)N(O)CCC[C@H](NC(=O)[C@H](CCCN(O)C(C)=O)NC(=O)[C@@H](N)CCCN(O)C(C)=O)C(=O)N[C@@H](C(=O)O)c1ccc(O)cc1 | 15 | 40 | 25 | 45 | inactive |  |  |
| CC(=O)N(O)CCC[C@H](NC(=O)[C@H](CCCN(O)C(C)=O)NC(=O)[C@@H](N)CCCN(O)C(C)=O)C(=O)N[C@H](CO)C(=O)O |  | 12 | 12 | 18 |  |  | inactive |
| CC(=O)N(O)CCC[C@H](N)C(=O)O |  |  |  |  |  | inactive |  |
| CC(=O)N(O)CCC[C@H](NC(=O)[C@H](CCCN(O)C(C)=O)NC(=O)[C@@H](N)CCCN(O)C(C)=O)C(=O)O | 13 | 37 | 30 | 40 | inactive |  |  |
